Experimental data published in BindingDB's records for doi:10.1021/jm00089a022 (Warner-Lambert, 1992).

Target: T1, 3-hydroxy-3-methylglutaryl-coenzyme A reductase (Homo sapiens, UniProt P04035)
T1 sequence (P04035 whole entry): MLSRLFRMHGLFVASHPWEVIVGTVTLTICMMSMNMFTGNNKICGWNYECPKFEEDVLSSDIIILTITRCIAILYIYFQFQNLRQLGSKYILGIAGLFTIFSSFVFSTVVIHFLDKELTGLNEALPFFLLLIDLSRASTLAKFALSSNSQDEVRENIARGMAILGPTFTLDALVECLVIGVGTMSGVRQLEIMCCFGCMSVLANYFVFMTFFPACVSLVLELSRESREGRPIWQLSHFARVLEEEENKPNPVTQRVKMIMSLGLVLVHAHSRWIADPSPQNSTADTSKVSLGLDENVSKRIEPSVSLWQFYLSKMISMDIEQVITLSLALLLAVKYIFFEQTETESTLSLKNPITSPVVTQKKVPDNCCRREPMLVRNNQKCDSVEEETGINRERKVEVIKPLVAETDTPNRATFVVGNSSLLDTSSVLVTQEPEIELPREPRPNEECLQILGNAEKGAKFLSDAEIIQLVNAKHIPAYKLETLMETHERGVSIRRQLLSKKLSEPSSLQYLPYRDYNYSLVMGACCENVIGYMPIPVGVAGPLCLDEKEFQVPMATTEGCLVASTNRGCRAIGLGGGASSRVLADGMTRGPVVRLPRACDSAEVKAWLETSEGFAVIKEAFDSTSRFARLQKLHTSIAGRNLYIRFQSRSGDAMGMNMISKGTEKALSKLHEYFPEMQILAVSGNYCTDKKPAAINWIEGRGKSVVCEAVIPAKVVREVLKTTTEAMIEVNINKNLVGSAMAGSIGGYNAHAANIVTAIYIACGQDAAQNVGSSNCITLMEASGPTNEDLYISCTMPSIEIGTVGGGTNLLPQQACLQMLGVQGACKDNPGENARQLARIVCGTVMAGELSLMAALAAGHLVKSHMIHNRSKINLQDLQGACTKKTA
Assay: (§1) Tested in vitro for the inhibition of HMG-CoA reductase from partially purified microsomal preparations.
Summary of the method: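 Lactones saponified to the 3,5-dihydroxy acids before assay. Inhibition of partially purified microsomal HMG-CoA reductase. Each inhibitor concentration assayed in triplicate.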

SMILES | IC50 [nM]
CC(C)c1nn(-c2ccccn2)c(-c2ccc(F)cc2)c1/C=C/[C@@H](O)C[C@@H](O)CC(=O)O | 24

Target: T1, 3-hydroxy-3-methylglutaryl-coenzyme A reductase
Assay: ChEBML_80349
Description: as §1

SMILES | IC50 [nM]
CC(C)c1nn(-c2nc3ccccc3s2)c(-c2ccc(F)cc2)c1/C=C/[C@@H](O)C[C@@H](O)CC(=O)O | 59
O=C(O)C[C@H](O)C[C@H](O)/C=C/c1c(C(F)(F)F)nn(-c2ccccn2)c1-c1ccc(F)cc1 | 17
CC(C)c1nn(-c2ccc3ccccc3n2)c(-c2ccc(F)cc2)c1/C=C/[C@@H](O)C[C@@H](O)CC(=O)O | 62
CC(C)c1nn(-c2ccccc2)c(-c2ccc(F)cc2)c1/C=C/[C@@H](O)C[C@@H](O)CC(=O)O | 7
CC(C)c1nn(-c2cnccn2)c(-c2ccc(F)cc2)c1/C=C/[C@@H](O)C[C@@H](O)CC(=O)O | 7
CC(C)c1nn(-c2ccccc2)c(-c2ccc(F)cc2)c1CCC(O)C[C@@H](O)CC(=O)O (some centres undefined) | 40
CC[C@H](C)C(=O)O[C@H]1C[C@@H](C)C=C2C=C[C@H](C)[C@H](CCC(O)C[C@@H](O)CC(=O)O)[C@H]21 (some centres undefined) | 20
CC(C)c1nn(-c2ccccn2)c(-c2ccc(F)cc2)c1CCC(O)C[C@@H](O)CC(=O)O (some centres undefined) | 110
